# High-throughput results from PubChem BioAssay.
# Many of the other results were omitted from the sample, so hits are more common in it than they were.
# INS-1E rescue – rescue of cytokine-induced death in INS-1E beta cells. INS-1E cytokine-induced death, ATP luminescence, 48 h; normalised: neutral wells 0, positive control 100. protection from cytokine-induced ATP loss, % at 10 µM. hit rate 0.1% among 20,000;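 active means mean replicate protection from cytokine-induced ATP loss at least 50% and at least 75% of replicates each reaching 50%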
#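 Test system: INS-1E rat cells | Quantity: 8000 cells per well | Medium: Phenol-red-free RPMI with 5% fetal bovine serum | Reagent: Cytokine cocktail of IFN-γ, TNF-α and IL-1β | Doses: One compound concentration, pin transfer | Timing: 48 h co-treatment, 10 min post-lysis read | Technique: Luminescent ATP assay (CellTiter-Glo)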
# T cruzi intra – blocks T. cruzi growth inside host cells | activity score (inhibition), % at 5.01 µM | hit rate 4.9% among 22,000 | intracellular Trypanosoma cruzi in host cells, plate reader | AID 651903; in the data active means activity score above about 55%;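 further: parasites and compound incubated about four days before reading; 0% = median of neutral control wells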
# A1 apoptosis 2 – blocks A1, raising caspase activity | MEF A1-2A-BIM cells, caspase-Glo luminescence, 3 h; percent of clofoctol response, DMSO zero | caspase activation, % (no concentration beside the values) | 24,000 tested, under 10 active; in the data active means caspase activation above about 5.9%
#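 system = A1-2A-BIM-expressing MEF cells | quantity = 2500 MEF cells/well | dosing = 50 nL compound per well, pinned | schedule = overnight cell settling, then 3 h compound exposure, 37 °C | signal = luminescence from DEVD-luciferin Caspase-Glo reagent, 1:1 in 50 mM HEPES, 1 h RT | read-out = Caspase-3/7 activation, seen as rise in luminescence signal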
# Starred values were filed as active, the others as inactive; ? = inconclusive; . = no result given.
SMILES,INS-1E rescue,T cruzi intra,A1 apoptosis 2
C[C@@H]1CN([C@@H](C)CO)C(=O)c2cccc(NC(=O)Nc3ccc(C(F)(F)F)cc3)c2O[C@@H]1CN(C)Cc1ccc(C(F)(F)F)cc1,-88,81*,.
C[C@H](CO)N1C[C@H](C)[C@@H](CN(C)Cc2ccc(Cl)c(Cl)c2)Oc2ccc(NS(=O)(=O)c3ccc(Cl)cc3)cc2C1=O,-6,64*,.
O=C(NO)c1ccc(C(=O)N/N=C/c2cccnc2Br)cc1,-10,5,0
C[C@@H]1CN([C@@H](C)CO)C(=O)Cc2cc(NS(=O)(=O)c3ccc(F)cc3)ccc2O[C@@H]1CN(C)S(=O)(=O)c1ccc(Cl)cc1,-12,65*,.
COC(=O)CCCCCCC(=O)N/N=C/c1ccccn1,0,8,2
C[C@H](CO)N1C[C@H](C)[C@@H](CN(C)Cc2ccc(Oc3ccccc3)cc2)Oc2ccc(NC(=O)Nc3ccc(F)cc3)cc2CC1=O,.,.,0
C[C@H]1CN([C@@H](C)CO)C(=O)c2cc(NS(=O)(=O)c3ccc(Cl)cc3)ccc2O[C@@H]1CN(C)Cc1ccc(Cl)c(Cl)c1,-13,46,0
C[C@@H]1CN([C@@H](C)CO)C(=O)Cc2cc(NC(=O)Nc3ccc(C(F)(F)F)cc3)ccc2O[C@@H]1CN(C)Cc1ccc(Oc2ccccc2)cc1,-8,74*,-1
C[C@@H]1CN([C@H](C)CO)C(=O)Cc2cc(NC(=O)c3ccncc3)ccc2O[C@H]1CN(C)Cc1ccc(C(=O)Nc2ccccc2N)cc1,-22,20,0
C=CCNC(=O)[C@@H]1[C@H]2C(=O)O[C@H](c3ccccc3)[C@H](c3ccccc3)N2[C@H](c2ccc(OCCO)cc2)[C@@]12C(=O)Nc1ccc(C#CC3(O)CCCCCC3)cc12,.,.,0
O=C(O)c1cccc(/C=N/NC(=O)c2ccccc2O)c1,-45,-8,-12
C[C@H]1CN([C@@H](C)CO)C(=O)Cc2cc(NC(=O)Nc3cccc4ccccc34)ccc2O[C@@H]1CN(C)Cc1ccc(-c2ccccc2)cc1,-7,58*,0
CC1(C)COC(CCC/C=N/NC(=O)CCCCCCC(=O)NO)OC1,.,.,1
C[C@@H]1CCCCO[C@@H](CN(C)C(=O)Nc2ccc(C(F)(F)F)cc2)[C@@H](C)CN([C@H](C)CO)C(=O)c2cc(NC(=O)Nc3ccc(F)cc3)ccc2O1,-14,71*,-1
C[C@@H]1CN([C@@H](C)CO)C(=O)Cc2cc(NC(=O)Nc3ccc(F)cc3)ccc2O[C@H]1CN(C)Cc1ccc(C(F)(F)F)cc1,.,.,-1
C[C@@H]1CN([C@H](C)CO)C(=O)c2cccc(NC(=O)c3ccncc3)c2O[C@@H]1CN(C)Cc1ccc(C(F)(F)F)cc1,-5,-1,0
C[C@@H]1CN([C@H](C)CO)C(=O)c2cccc(NC(=O)Nc3ccc(C(F)(F)F)cc3)c2O[C@H]1CN(C)Cc1ccc(Cl)c(Cl)c1,-36,87*,.
C[C@@H]1CN([C@@H](C)CO)C(=O)c2cccc(NC(=O)C3CCCCC3)c2O[C@@H]1CN(C)Cc1ccc(C(=O)Nc2ccccc2N)cc1,47,61*,.
C[C@@H]1CN([C@@H](C)CO)C(=O)Cc2cc(NC(=O)Nc3ccc(C(F)(F)F)cc3)ccc2O[C@@H]1CN(C)S(=O)(=O)c1ccc(F)cc1,-4,81*,.
C[C@H]1CN([C@@H](C)CO)C(=O)Cc2cc(NC(=O)Nc3ccc(C(F)(F)F)cc3)ccc2O[C@@H]1CN(C)Cc1ccc(C(F)(F)F)cc1,-81,69*,0
C[C@@H]1CN([C@@H](C)CO)C(=O)Cc2cc(NC(=O)C3CC3)ccc2O[C@@H]1CN(C)Cc1ccc(C(F)(F)F)cc1,-4,-13,0
C[C@H](CO)N1C[C@H](C)[C@@H](CN(C)CC2CC2)Oc2ccc(NC(=O)Nc3ccc(C(F)(F)F)cc3)cc2CC1=O,.,.,1
C[C@H](CO)N1C[C@H](C)[C@H](CN(C)Cc2ccc(Cl)c(Cl)c2)Oc2ccc(NC(=O)Nc3ccc(F)cc3)cc2CC1=O,-15,?,.
C[C@@H]1CN([C@H](C)CO)C(=O)Cc2cc(NC(=O)Nc3ccc(C(F)(F)F)cc3)ccc2O[C@@H]1CN(C)S(=O)(=O)c1ccc(Cl)cc1,6,58*,0
C[C@@H]1CN([C@H](C)CO)C(=O)Cc2cc(NC(=O)CCC(F)(F)F)ccc2O[C@H]1CN(C)Cc1ccc(C(F)(F)F)cc1,-7,49,.
SMILES,INS-1E rescue,T cruzi intra,A1 apoptosis 2
COc1ccc(NC(=O)Nc2ccc3c(c2)C(=O)N([C@H](C)CO)C[C@H](C)[C@@H](CN(C)Cc2ccc(C(F)(F)F)cc2)OCCCC[C@@H](C)O3)cc1,-16,63*,1
O=C(O)CCCCCC(=O)N/N=C/c1ccc[nH]1,10,-2,.
O=S(=O)(NCCCO)c1ccc(Br)cc1,.,.,0
NC(=O)COc1ccccc1/C=N/NC(=O)c1cccc(C(=O)NO)c1,1,-11,1
C[C@@H]1CN([C@@H](C)CO)C(=O)c2cc(NS(=O)(=O)c3ccc(F)cc3)ccc2O[C@@H]1CN(C)Cc1ccc(C(F)(F)F)cc1,-31,?,-1
C[C@H](CO)N1C[C@H](C)[C@H](CN(C)S(=O)(=O)c2ccc(C#N)cc2)Oc2ncc(C#Cc3ccccc3)cc2C1=O,.,40,0
C[C@@H]1CCCCO[C@H](CN(C)C(=O)Nc2ccc(C(F)(F)F)cc2)[C@@H](C)CN([C@H](C)CO)C(=O)c2cc(NS(=O)(=O)c3ccc(Cl)cc3)ccc2O1,-47,66*,0
C[C@H](CO)N1C[C@H](C)[C@H](CN(C)Cc2ccncc2)Oc2ncc(-c3cc4ccccc4o3)cc2C1=O,.,40,.
C[C@@H]1CCCCO[C@H](CN(C)C(=O)Nc2ccc(C(F)(F)F)cc2)[C@@H](C)CN([C@H](C)CO)C(=O)c2cc(NS(=O)(=O)c3cccs3)ccc2O1,0,.,.
C[C@H](CO)N1C[C@H](C)[C@H](CN(C)C(=O)NC2CCCCC2)Oc2ncc(C#Cc3ccccc3)cc2C1=O,.,52,?
O=C(CCCCCCC(=O)Nc1ccccc1O)N/N=C/c1ccc(F)c(Oc2ccccc2)c1,-3,19,0
C[C@H](CO)N1C[C@H](C)[C@H](CN(C)S(=O)(=O)c2ccccc2)Oc2ncc(-c3ccccc3)cc2C1=O,.,16,2
[O-]/[N+](=N\OCCBr)N1CCCC1,.,.,-1
CC(C)(C)OC(=O)NC1(/C=N/NC(=O)c2ccc(C(=O)NO)cc2)CCCC1,17,-14,.
COc1ccc(CN(C)C[C@@H]2Oc3ccc(NS(=O)(=O)c4ccc(C)cc4)cc3CC(=O)N([C@@H](C)CO)C[C@H]2C)cc1,.,.,-1
O=C(N/N=C/c1ccc(N(c2ccccc2)c2ccccc2)cc1)c1ccccn1,0,42,.
